Assay outcomes as filed in PubChem.
Htt clearance – mutant huntingtin protein clearance. AID 853. inhibition, % at 1.5 µM. HeLa Exon1htt(103Q)mCFP, aggregate imaging; zero = plate's median compound well. 47,000 tested, 0.42% active;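 active means inhibition of aggregate fluorescence above about 70%, also judged a hit by eye on the cell image, limit read from the data, passing the limit was not always enough; inconclusive means no rule stated for this call; inactive means not judged a hit on image review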;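 further: cells exposed to compound for three days before fixation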
M1 antagonist – antagonists of rat M1 muscarinic receptor. AID 628. CHO-M1 cells, Fluo-4 calcium, ACh EC80 antagonist mode; active compounds read low. B-score at 10 µM. 64,000 tested, 3.4% active;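 active means calcium fluorescence response, raw or row-and-column corrected B-score, differing from the plate sample mean either way at a set confidence level, mostly lower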
Target sequence (P08482 whole entry, looked up): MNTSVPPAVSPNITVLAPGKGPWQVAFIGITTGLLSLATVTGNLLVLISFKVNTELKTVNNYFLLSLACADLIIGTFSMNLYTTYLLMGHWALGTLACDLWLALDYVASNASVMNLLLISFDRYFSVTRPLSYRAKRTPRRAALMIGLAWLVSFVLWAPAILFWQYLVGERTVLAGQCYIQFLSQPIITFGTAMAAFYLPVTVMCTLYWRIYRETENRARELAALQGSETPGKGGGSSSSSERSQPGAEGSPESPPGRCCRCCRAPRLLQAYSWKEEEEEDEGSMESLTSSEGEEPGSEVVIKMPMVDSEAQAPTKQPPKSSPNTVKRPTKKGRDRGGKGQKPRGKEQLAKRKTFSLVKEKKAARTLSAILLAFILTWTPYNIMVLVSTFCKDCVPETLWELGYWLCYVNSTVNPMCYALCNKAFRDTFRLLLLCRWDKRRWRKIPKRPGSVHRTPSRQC
AP complement – orthogonal test for alternative complement pathway inhibitors; inhibition, % at 5 µM; Human serum alternative complement pathway, LPS-coated ELISA, C3 deposition; tested in compound mixtures; 62,000 tested, 0.08% active;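 active means inhibition above 30% in each of the two pooled mixtures holding the compound, so the lower value exceeds 30%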
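Medium: diluted human serum in Mg2+-EGTA GVB++. Assay system: human serum complement alternative pathway, C3 deposition onto LPS. Also added: Plate-bound LPS. Technique: Anti-C3 ELISA, OD 450 nm. Measure: percent inhibition. Incubation: 1 h at 37 °C. Dosing: 5 µM each compound, pools of ten, 50 µM per pool.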
M1 ag – activates the M1 muscarinic receptor; CHO-M1 cells, Fluo-4 calcium fluorescence, agonist mode; active compounds read high; B-score at 10 µM; 64,000 tested, 3% active; AID 626;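 active means fluorescence rise, raw or as B-score row- and column-corrected plate score, outside the 99.7% band of its plate's samples, either direction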
D1 allo mod – allosteric modulators of human D1 dopamine receptor; P21728; HEK293 D1, CRE-luciferase, dopamine EC30 potentiation; actives deviate in either direction; B-score at 10 µM; 58,000 tested, 5.9% active; AID 641;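 active means luminescence count or its row- and column-corrected plate score outside the 99.7% band of the plate's sample wells, on either side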
M1 agonist conf – rat M1 muscarinic agonism, confirmation | shares compounds with M1 ag | CHO-M1 cells, Fluo-4 calcium fluorescence, agonist mode; actives lie on both sides | fluorescence change (max-min) at 10 µM | 1,700 tested, 19% active | AID 1488;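 active means fluorescence change differs from the solvent-only DMSO control mean at a set confidence level in both duplicate runs; inconclusive means differs from solvent-only control mean in just one of two runs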;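 further: an EC20 dose of acetylcholine follows compound addition during the same imaging run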
M4 agonist ctr – counter-screen for M1 agonists: activity at rat M4 receptor; shares compounds with M1 ag; 1,700 tested, 9% active; CHO M4/Gqi5 cells, Fluo-4 calcium fluorescence, agonist mode; actives lie on both sides; fluorescence change (max-min) at 10 µM;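 active means fluorescence change differing from the plate's solvent-only control wells at 99.7% confidence in both duplicates, whether higher or lower; inconclusive means differs from solvent controls in only one of two duplicates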
A number is an active result; 0 = inactive; ? = inconclusive; - = no result shown. Compounds with a hit are over-represented: about 9% of the library has one in this group of screens.

SMILES	Htt clearance	M1 antagonist	AP complement	M1 ag	D1 allo mod	M1 agonist conf	M4 agonist ctr
CCCOCCOC(=O)C1=C(C)NC(=O)NC1c1cc(Cl)c(O)c(OC)c1 (centres undefined)	0	0	0	0	0	-	-
CCCN(S(=O)(=O)c1ccc(OCC)cc1)S(=O)(=O)c1cccs1	-	0	0	2.1	0	?	0
COc1ccc(C2c3c(oc4c(C)cc(C)cc4c3=O)C(=O)N2Cc2cccnc2)cc1OC (centres undefined)	-	0	0	0	0	-	-
COc1ccc(-c2csc(N(CCCN3CCOCC3)C(=O)c3ccco3)n2)cc1	-	0	0	8.8	-	0	0
CCOC(=O)Cc1csc(NC(=O)CCN2C(=O)c3ccccc3C2=O)n1	0	0	0	0	0	-	-
Cc1ccc(-c2nnc3c4ccccc4c(C)nn23)cc1S(=O)(=O)N1CCN(CCO)CC1	-	0	0	4.2	0	0	0
COCC(C)NC(=O)NC1(C(F)(F)F)Oc2ccc(Cl)cc2O1 (centres undefined)	0	0	0	6.4	0	?	0
COC(=O)C1=C(C(=O)OC)C2(OC1c1ccccc1C)C(=O)c1ccccc1C2=O (centres undefined)	0	-	-	-	-	-	-
O=C1N(CCCCN2C(=O)C3(OCCO3)c3ccccc32)c2ccccc2C12OCCO2	0	0	0	3.09	0	0	0
CCCCCn1c(CNC(=O)c2cccs2)nc2ccccc21	-	0	-	0	-	-	-
CCSCc1nnc(SCC(=O)c2ccc(OC)cc2)n1C	0	0	0	0	0	-	-
Cc1cc(C(=O)NCCCN2CCN(C3CCCCC3)CC2)n(-c2ccccc2)n1	0	0	0	32	0	0	?
CC(C)NC(=O)CN1CCN(c2ncccn2)CC1	0	0	0	0	0	-	-
CCC(C)n1c(SCC(=O)NC(=O)Nc2ccc3c(c2)OCCO3)nc2ccccc2c1=O (centres undefined)	0	0	0	0	0	-	-
Cc1cc(N2CCN(c3nc4ccccc4s3)CC2)n2ncnc2n1	0	0	0	3.61	0	0	?
CCOC(=O)c1sc(C)c2c1NC(C)(c1ccccc1)NC2=O (centres undefined)	0	-	-	-	-	-	-
Cc1c(C(=O)Nc2ccc3c(c2)OCCO3)sc2nc(-c3ccccc3)cn12	-	0	-	0	0	-	-
CC1CN(c2nc3ccccc3nc2C(C#N)C(=O)NC2CCCCC2)CC(C)O1 (centres undefined)	-	0	0	41	0	-31	0
CCOC(=O)C(Cc1c(F)cccc1F)(NC(C)=O)C(=O)OCC	-	0	0	0	0	-	-
Cc1ccccc1Nc1cc2ccccc2c(=O)[nH]1	-	0	0	16.9	0	64	0
COc1ccc(-c2csc(N(CCCN(C)C)C(=O)c3cccs3)n2)cc1	-	-9.5	0	27	0	0	0
O=c1[nH]c(Cn2nnc(-c3ccccc3)n2)nc2scc(-c3ccccc3)c12	-	0	0	0	-	-	-
CCNc1nc(NCC)n2c(SCc3ccc(F)cc3)nnc2n1	0	-	0	-	-	-	-
COC(=O)c1sccc1NC(=S)N1CC(C)CC(C)C1 (centres undefined)	0	-	-	-	-	-	-
CCC(=O)c1ccc(OCC(O)Cn2c(C)nc3ccccc32)cc1 (centres undefined)	-	0	0	6.84	0	-34.2	0
SMILES	Htt clearance	M1 antagonist	AP complement	M1 ag	D1 allo mod	M1 agonist conf	M4 agonist ctr
Cc1ccc(-c2csc3nnc(SCC(=O)Nc4cccc(C)n4)n23)cc1	0	0	0	3.9	0	?	0
CC(=O)NCCc1ccc(S(=O)(=O)N2CCOCC2)cc1	0	0	0	2.2	0	0	0
CCCCOP(=O)(OCCCC)C1(NS(=O)(=O)c2ccccc2)C=CC(=O)c2ccccc21 (centres undefined)	0	-	-	-	-	-	-
Cc1cccc(NC(=O)CSc2nnc(Cn3cnc4ccccc43)o2)c1	0	-	-	-	-	-	-
CC(=O)N1CCc2cc(S(=O)(=O)CCC(=O)Nc3c(C)n(C)n(-c4ccccc4)c3=O)ccc21	0	0	0	8.6	0	?	0
Clc1ccc(Cc2noc(-c3cccs3)n2)cc1	-	0	0	0	0	-	-
COc1ccc(C2CC(=O)N3CN(c4ccc(C)c(Cl)c4)CSC3=C2C#N)cc1OC (centres undefined)	0	0	0	10	-	?	0
CC(=O)N1CCc2cc(Br)cc(S(=O)(=O)NCCCN3CCCC(C)C3)c21 (centres undefined)	0	0	0	0	0	-	-
Cc1cc(C)cc(OCC(=O)Nc2cccc(-c3nc4ncccc4o3)c2)c1	0	0	0	6.8	0	0	0
COc1ccc(OC)c(NC(=O)c2ccc(NC(C)=O)cc2)c1	0	0	0	0	0	-	-
COc1ccccc1-c1nn2c(-c3ccco3)nnc2s1	0	0	-	0	-	-	-
O=C(CC(=O)Nc1ccccn1)Nc1ccccn1	0	0	0	0	0	-	-
CC(=O)Nc1ccc(S(=O)(=O)Nc2nc3ccccc3nc2Sc2nncn2C)cc1	0	0	0	42.6	0	55	0
O=c1cc(-c2ccccc2)[nH]n1-c1nc2ccccc2s1	-	0	0	0	0	-	-
COc1ccc(CCNc2ncnc3c2oc2ccccc23)cc1OC	0	-4.1	0	7.1	0	0	0
O=[n+]1c2c(n([O-])c3cc(F)c(N4CCCC4)cc31)CCCC2	0	0	0	188	0	593	561
CCN(C1CCCCC1)S(=O)(=O)c1ccc(S(=O)(=O)NCc2ccncc2)cc1	0	-2.2	0	3.7	0	0	0
Cc1ccc(Cl)cc1NC(=O)CC(O)(C(F)(F)F)C(F)(F)F	-	-2.5	0	11	-4.2	0	0
O=C1CC(=O)N(Cc2ccco2)C(=S)N1	0	-	-	-	-	-	-
O=C(Nc1ccccc1)NC1(C(=O)NCCCN2CCOCC2)CCCCC1	-	0	0	4	0	?	0
CC(=O)N1CCCc2cc(S(=O)(=O)N3CCN(c4ccccn4)CC3)ccc21	-	0	0	0	0	-	-
COc1ccc(C2C=C(c3ccccc3)Nc3ncnn32)cc1 (centres undefined)	-	0	0	9.7	0	86	0
CCOC(=O)CCSc1nnc(-c2cccnc2)n1-c1ccccc1OC	-	0	0	0	0	-	-
COc1cccc(-c2cc(C(F)(F)F)nc(N3CCCCC3)n2)c1	0	-	0	-	-	-	-
CCOC(=O)C1CCCN(c2nc(C)nc3c2oc2ccccc23)C1 (centres undefined)	0	0	0	1.8	-	0	0
SMILES	Htt clearance	M1 antagonist	AP complement	M1 ag	D1 allo mod	M1 agonist conf	M4 agonist ctr
CCOC(=O)C1CCN(c2nc(C)nc3c2oc2ccccc23)CC1	-	0	0	0	-	-	-
Cc1ccc(CN2C(=O)CCC2C(=O)NCCN2CCN(c3cccc(Cl)c3)CC2)cc1 (centres undefined)	-	0	0	0	0	-	-
Cc1ccc(S(=O)(=O)N2CCN(S(C)(=O)=O)C2c2ccccc2)cc1 (centres undefined)	-	0	0	2.7	0	-41	?
COc1ccc(Nc2ccnc3ccccc23)cc1	91	-2	0	14	-3.7	0	0
c1ccc(-c2nc3cc(Cc4ccc5oc(-c6ccccn6)nc5c4)ccc3o2)nc1	-	0	0	0	0	-	-
Cc1ccc(S(=O)(=O)N2CCN(C3CC(=O)N(Cc4ccccc4)C3=O)CC2)cc1C (centres undefined)	0	0	0	0	0	-	-
